Data taken from ChEMBL document CHEMBL1649446, “Comparative antipneumococcal activities of sulopenem and other drugs” (2009).
Converted amounts (≈) assume the structure as drawn.

How the values were obtained:
Type in all cases: functional
Streptococcus pneumoniae [1] = test: Antimicrobial activity against Streptococcus pneumoniae isolate 3260 by agar dilution method
Streptococcus pneumoniae [2] = test: Antimicrobial activity against Streptococcus pneumoniae 7 by time-kill analysis
Outline: (§1)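 Time-kill in cation-adjusted Mueller-Hinton broth with 5% lysed horse blood; inocula 5 × 105 to 5 × 10^6 CFU/ml; drugs at MIC, 2× and 4× MIC; 35°C shaking water bath; viable counts at 0, 3, 6, 12, 24 h. Bactericidal = ≥3 log10 CFU/ml (99.9%) drop from original inoculum; 90%/99%/99.9% killing scored per strain.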

Streptococcus pneumoniae [3] = test: Antimicrobial activity against Streptococcus pneumoniae isolate 3282 by agar dilution method
Streptococcus pneumoniae [4] = test: Antimicrobial activity against Streptococcus pneumoniae isolate 3481 by agar dilution method
Outline: (§2)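 Agar dilution MIC on Mueller-Hinton agar with 5% sheep blood, inocula 10^4 CFU/spot; amoxicillin-clavulanate combined 1:2; S. pneumoniae ATCC 49619 quality control each run.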

Streptococcus pneumoniae [5] = test: Antimicrobial activity against Streptococcus pneumoniae isolate 3681 by agar dilution method; outline: as §2
Streptococcus pneumoniae [6] = test: Antimicrobial activity against penicillin-resistant Streptococcus pneumoniae by agar dilution method; outline: as §2
Streptococcus pneumoniae [7] = test: Antimicrobial activity against Streptococcus pneumoniae isolate 3374 by agar dilution method; outline: as §2
Streptococcus pneumoniae [8] = test: Antimicrobial activity against Streptococcus pneumoniae isolate 37 by agar dilution method; outline: as §2
Streptococcus pneumoniae [9] = test: Antimicrobial activity against Streptococcus pneumoniae isolate 1564 by agar dilution method
Streptococcus pneumoniae [10] = test: Antimicrobial activity against Streptococcus pneumoniae isolate 1394 by agar dilution method
Streptococcus pneumoniae [11] = test: Antimicrobial activity against Streptococcus pneumoniae isolate 1055 by agar dilution method
Streptococcus pneumoniae [12] = test: Antimicrobial activity against Streptococcus pneumoniae 9 by time-kill analysis
Outline: as §1, with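 “12 and” for “12,”, “if” for “=”, “reduction” for “drop”, “90% and 99%” for “90%/99%/99.9%”, “also scored.” for “scored per strain.”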

Streptococcus pneumoniae [13] = test: Antimicrobial activity against Streptococcus pneumoniae 2 by time-kill analysis; outline: as §1
Streptococcus pneumoniae [14] = test: Antimicrobial activity against Streptococcus pneumoniae isolate 3587 by agar dilution method
Streptococcus pneumoniae [15] = test: Antimicrobial activity against Streptococcus pneumoniae 11 by time-kill analysis; outline: as §1
Streptococcus pneumoniae [16] = test: Antimicrobial activity against penicillin-intermediate Streptococcus pneumoniae by agar dilution method
Streptococcus pneumoniae [17] = test: Antimicrobial activity against Streptococcus pneumoniae isolate 3346 by agar dilution method
Streptococcus pneumoniae [18] = test: Antimicrobial activity against Streptococcus pneumoniae isolate 2880 by agar dilution method; outline: as §2
Streptococcus pneumoniae [19] = test: Antimicrobial activity against Streptococcus pneumoniae 5 by time-kill analysis
Outline: as §1, with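 “12 and” for “12,”, “if” for “=”, “reduction” for “drop”, “90% and 99%” for “90%/99%/99.9%”, “also scored.” for “scored per strain.”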

Streptococcus pneumoniae [20] = test: Antimicrobial activity against Streptococcus pneumoniae isolate 1146 by agar dilution method; outline: as §2
Streptococcus pneumoniae [21] = test: Antimicrobial activity against Streptococcus pneumoniae 4 by time-kill analysis; outline: as §1
Streptococcus pneumoniae [22] = test: Antimicrobial activity against Streptococcus pneumoniae 1 by time-kill analysis
Outline: as §1, with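 “12 and” for “12,”, “if” for “=”, “reduction” for “drop”, “90% and 99%” for “90%/99%/99.9%”, “also scored.” for “scored per strain.”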

Streptococcus pneumoniae [23] = test: Antimicrobial activity against Streptococcus pneumoniae isolate 24 by agar dilution method
Streptococcus pneumoniae [24] = test: Antimicrobial activity against Streptococcus pneumoniae isolate 1384 by agar dilution method; outline: as §2
Streptococcus pneumoniae [25] = test: Antimicrobial activity against penicillin-susceptible Streptococcus pneumoniae by agar dilution method
Streptococcus pneumoniae [26] = test: Antimicrobial activity against Streptococcus pneumoniae isolate 1397 by agar dilution method; outline: as §2
Streptococcus pneumoniae [27] = test: Antimicrobial activity against Streptococcus pneumoniae isolate 3275 by agar dilution method; outline: as §2
Streptococcus pneumoniae [28] = test: Antimicrobial activity against Streptococcus pneumoniae 3 by time-kill analysis; outline: as §1
Streptococcus pneumoniae [29] = test: Antimicrobial activity against Streptococcus pneumoniae isolate 4755 by agar dilution method; outline: as §2
Streptococcus pneumoniae [30] = test: Antimicrobial activity against Streptococcus pneumoniae isolate 2688 by agar dilution method; outline: as §2
Streptococcus pneumoniae [31] = test: Antimicrobial activity against Streptococcus pneumoniae isolate 2686 by agar dilution method; outline: as §2
Streptococcus pneumoniae [32] = test: Antimicrobial activity against Streptococcus pneumoniae 19A by agar dilution method; outline: as §2
Streptococcus pneumoniae [33] = test: Antimicrobial activity against Streptococcus pneumoniae isolate 3458 by agar dilution method
Streptococcus pneumoniae [34] = test: Antimicrobial activity against Streptococcus pneumoniae isolate 4747 by agar dilution method; outline: as §2
Streptococcus pneumoniae [35] = test: Antimicrobial activity against Streptococcus pneumoniae isolate 2617 by agar dilution method; outline: as §2
Streptococcus pneumoniae [36] = test: Antimicrobial activity against Streptococcus pneumoniae isolate 3412 by agar dilution method; outline: as §2
Streptococcus pneumoniae [37] = test: Antimicrobial activity against Streptococcus pneumoniae 8 by time-kill analysis; outline: as §1
Streptococcus pneumoniae [38] = test: Antimicrobial activity against Streptococcus pneumoniae isolate 3455 by agar dilution method
Streptococcus pneumoniae [39] = test: Antimicrobial activity against Streptococcus pneumoniae isolate 1424 by agar dilution method; outline: as §2
Streptococcus pneumoniae [40] = test: Antimicrobial activity against Streptococcus pneumoniae 10 by time-kill analysis; outline: as §1
Streptococcus pneumoniae [41] = test: Antimicrobial activity against Streptococcus pneumoniae isolate 33 by agar dilution method; outline: as §2
Streptococcus pneumoniae [42] = test: Antimicrobial activity against Streptococcus pneumoniae 6 by time-kill analysis; outline: as §1
Streptococcus pneumoniae [43] = test: Antimicrobial activity against Streptococcus pneumoniae isolate 3791 by agar dilution method; outline: as §2
Streptococcus pneumoniae [44] = test: Antimicrobial activity against Streptococcus pneumoniae isolate 3263 by agar dilution method
Streptococcus pneumoniae [45] = test: Antimicrobial activity against Streptococcus pneumoniae isolate 1147 by agar dilution method; outline: as §2
Streptococcus pneumoniae [46] = test: Antimicrobial activity against Streptococcus pneumoniae isolate 2874 by agar dilution method; outline: as §2
Streptococcus pneumoniae [47] = test: Antimicrobial activity against Streptococcus pneumoniae 12 by time-kill analysis; outline: as §1

SMILES: CC[C@H]1OC(=O)[C@H](C)[C@@H](O[C@H]2C[C@@](C)(OC)[C@@H](O)[C@H](C)O2)[C@H](C)[C@@H](O[C@@H]2O[C@H](C)C[C@H](N(C)C)[C@H]2O)[C@](C)(O)C[C@@H](C)CN(C)[C@H](C)[C@@H](O)[C@]1(C)O [AZITHROMYCIN]
- MIC (Streptococcus pneumoniae [1]): > 64 µg/mL
- MIC (Streptococcus pneumoniae [2]): > 64 µg/mL
- MIC (Streptococcus pneumoniae [3]): > 64 µg/mL
- MIC (Streptococcus pneumoniae [4]): > 64 µg/mL
- MIC (Streptococcus pneumoniae [5]): 0.125 µg/mL (≈ 0.167 µM)
- MIC50 (Streptococcus pneumoniae [6]): 0.125 µg/mL (≈ 0.167 µM)
- MIC (Streptococcus pneumoniae [7]): > 64 µg/mL
- MIC (Streptococcus pneumoniae [8]): > 64 µg/mL
- MIC (Streptococcus pneumoniae [9]): > 64 µg/mL
- MIC (Streptococcus pneumoniae [10]): > 64 µg/mL
- MIC (Streptococcus pneumoniae [11]): > 64 µg/mL
- MIC (Streptococcus pneumoniae [12]): 0.06 µg/mL (≈ 0.0801 µM)
- MIC (Streptococcus pneumoniae [13]): 0.06 µg/mL (≈ 0.0801 µM)
- MIC (Streptococcus pneumoniae [14]): > 64 µg/mL
- MIC (Streptococcus pneumoniae [15]): > 64 µg/mL
- MIC50 (Streptococcus pneumoniae [16]): 2 µg/mL (≈ 2.67 µM)
- MIC90 (Streptococcus pneumoniae [16]): > 64 µg/mL
- MIC (Streptococcus pneumoniae [17]): > 64 µg/mL
- MIC (Streptococcus pneumoniae [18]): > 64 µg/mL
- MIC (Streptococcus pneumoniae [19]): > 64 µg/mL
- MIC (Streptococcus pneumoniae [20]): 2 µg/mL (≈ 2.67 µM)
- MIC (Streptococcus pneumoniae [21]): 0.06 µg/mL (≈ 0.0801 µM)
- MIC (Streptococcus pneumoniae [22]): > 64 µg/mL
- MIC (Streptococcus pneumoniae [23]): > 64 µg/mL
- MIC (Streptococcus pneumoniae [24]): > 64 µg/mL
- MIC50 (Streptococcus pneumoniae [25]): 2 µg/mL (≈ 2.67 µM)
- MIC90 (Streptococcus pneumoniae [25]): > 64 µg/mL
- MIC (Streptococcus pneumoniae [26]): > 64 µg/mL
- MIC (Streptococcus pneumoniae [27]): > 64 µg/mL
- MIC (Streptococcus pneumoniae [28]): 4 µg/mL (≈ 5.34 µM)
- MIC (Streptococcus pneumoniae [29]): > 64 µg/mL
- MIC (Streptococcus pneumoniae [30]): > 64 µg/mL
- MIC (Streptococcus pneumoniae [31]): > 64 µg/mL
- MIC50 (Streptococcus pneumoniae [32]): > 64 µg/mL
- MIC90 (Streptococcus pneumoniae [32]): > 64 µg/mL
- MIC (Streptococcus pneumoniae [33]): > 64 µg/mL
- MIC (Streptococcus pneumoniae [34]): > 64 µg/mL
- MIC (Streptococcus pneumoniae [35]): 0.125 µg/mL (≈ 0.167 µM)
- MIC (Streptococcus pneumoniae [36]): > 64 µg/mL
- MIC (Streptococcus pneumoniae [37]): 4 µg/mL (≈ 5.34 µM)
- MIC (Streptococcus pneumoniae [38]): > 64 µg/mL
- MIC (Streptococcus pneumoniae [39]): > 64 µg/mL
- MIC (Streptococcus pneumoniae [40]): 0.03 µg/mL (≈ 0.0401 µM)
- MIC (Streptococcus pneumoniae [41]): 0.125 µg/mL (≈ 0.167 µM)
- MIC (Streptococcus pneumoniae [42]): 0.06 µg/mL (≈ 0.0801 µM)
- MIC (Streptococcus pneumoniae [43]): > 64 µg/mL
- MIC (Streptococcus pneumoniae [44]): > 64 µg/mL
- MIC (Streptococcus pneumoniae [45]): 2 µg/mL (≈ 2.67 µM)
- MIC (Streptococcus pneumoniae [46]): > 64 µg/mL
- MIC (Streptococcus pneumoniae [47]): 0.12 µg/mL (≈ 0.16 µM)

SMILES: O=C(O)c1cn(C2CC2)c2cc(N3CCNCC3)c(F)cc2c1=O [CIPROFLOXACIN]
- MIC (Streptococcus pneumoniae [2]): 1 µg/mL (≈ 3.02 µM)
- MIC (Streptococcus pneumoniae [5]): 1 µg/mL (≈ 3.02 µM)
- MIC (Streptococcus pneumoniae [8]): 1 µg/mL (≈ 3.02 µM)
- MIC (Streptococcus pneumoniae [9]): 1 µg/mL (≈ 3.02 µM)
- MIC (Streptococcus pneumoniae [11]): 32 µg/mL (≈ 96.6 µM)
- MIC (Streptococcus pneumoniae [15]): 1 µg/mL (≈ 3.02 µM)
- MIC (Streptococcus pneumoniae [18]): 1 µg/mL (≈ 3.02 µM)
- MIC (Streptococcus pneumoniae [19]): 1 µg/mL (≈ 3.02 µM)
- MIC (Streptococcus pneumoniae [20]): 32 µg/mL (≈ 96.6 µM)
- MIC (Streptococcus pneumoniae [21]): 16 µg/mL (≈ 48.3 µM)
- MIC (Streptococcus pneumoniae [22]): > 32 µg/mL
- MIC (Streptococcus pneumoniae [23]): 1 µg/mL (≈ 3.02 µM)
- MIC (Streptococcus pneumoniae [30]): 1 µg/mL (≈ 3.02 µM)
- MIC (Streptococcus pneumoniae [43]): 1 µg/mL (≈ 3.02 µM)
- MIC (Streptococcus pneumoniae [45]): 32 µg/mL (≈ 96.6 µM)
